The nature of experiment [1]: Binding affinity to Klebsiella pneumoniae MGH78578 N-terminal His6-tagged VapC expressed in Escherichia coli BL21(DE3) by isothermal titration calorimetry. The gist of the method: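 Isothermal titration calorimetry was run at 25 °C with VapC, quantified by A280. Background was subtracted and the data were fitted to a single-site binding model.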
Experiment [2] has as its system Klebsiella pneumoniae. The experiment can be described thus: Binding affinity to Klebsiella pneumoniae MGH78578 N-terminal His6-tagged VapC expressed in Escherichia coli BL21(DE3) assessed as increase in RNAase activity measured after 1 hr using fluorophore-labelled RNA by spectrofluorimetric method. Summed up:
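Free VapC (10 μM) was stripped of metals with 10 mM EDTA, then exchanged into purification buffer with 10 mM Mg²⁺. It was incubated without the VapB partner, with 40 U RNase inhibitor, in 20 mM HEPES pH 7.5 and 400 mM NaCl with quenched fluorophore-labelled RNA (5 pM final). Fluorescence was followed for 1 h at ex 490/em 520 nm.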

The nature of experiment [3]: Inhibition of Klebsiella pneumoniae MGH78578 N-terminal His6-tagged VapB/C expressed in Escherichia coli BL21(DE3) protein-protein interaction assessed as activation of VapC-mediated RNAase activity measured after 1 hr using fluorophore-labelled RNA by spectrofluorimetric method. The gist of the method:
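Small molecule (1, 3.16 and 10 μM) was added to 10 μM VapBC complex. The complex was EDTA-stripped and Mg²⁺-reloaded, with 40 U RNase inhibitor, in 20 mM HEPES pH 7.5 and 400 mM NaCl with 5 pM final quenched RNA. RNase fluorescence was monitored for 1 h at ex 490/em 520 nm. Activity was expressed relative to free VapC. Screening was done in triplicate.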

The test system of experiment [4] is Klebsiella pneumoniae. As to the kind of experiment: Inhibition of Klebsiella pneumoniae MGH78578 N-terminal His6-tagged VapB/C expressed in Escherichia coli BL21(DE3) protein-protein interaction assessed as activation of VapC-mediated RNAase activity at 100 uM measured after 1 hr using fluorophore-labelled RNA by spectrofluorimetric method. The gist of the method: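 Peptide (100 μM) was added to purified VapBC complex (10 μM), pretreated with 10 mM EDTA and then 10 mM Mg²⁺. The reaction used 40 U RNase inhibitor, 20 mM HEPES pH 7.5, 400 mM NaCl and 5 pM final fluorophore/quencher RNA. RFU from released VapC was read over 1 h at ex 490/em 520 nm. Mean of three independent replicates ± SD.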

The structures appear in SMILES notation. Activity calls are given as the source filed them. The calls are words filed in the database; no cut-off is given here. Residues, ends and D or L forms follow the SMILES beside them.

`NC(=O)NC(=O)CCN1CCC(C(=O)c2ccc(O)cc2)CC1` registered a Kd in experiment [1] of 22 nM. The result in experiment [2] was inactive. Also, the IC50 in experiment [3] turned out to be 420 nM.

On to `CC[C@H](C)[C@H](NC(=O)[C@H](CC(C)C)NC(=O)[C@@H](NC(=O)[C@H](CC(N)=O)NC(=O)[C@@H](NC(=O)[C@@H](N)CC(=O)O)[C@@H](C)O)[C@@H](C)CC)C(=O)N[C@@H](CC(=O)O)C(=O)N[C@@H](CC(C)C)C(=O)N[C@@H](Cc1ccccc1)C(=O)O` (H-DTNILIDLF-OH), for which, in experiment [4], the inhibition entry was “Active”.

Regarding `CSCC[C@H](NC(=O)CN)C(=O)N[C@@H](CCC(=O)O)C(=O)N[C@@H](C)C(=O)N[C@@H](C)C(=O)N[C@@H](CCCNC(=N)N)C(=O)N[C@@H](CCC(N)=O)C(=O)N[C@@H](CC(C)C)C(=O)O` (H-GMEAARQL-OH), the outcome in experiment [2] was Active.

For the molecule `CSCC[C@H](NC(=O)CN)C(=O)N[C@@H](CCC(=O)O)C(=O)N[C@@H](Cc1ccc(O)cc1)C(=O)N[C@@H](C)C(=O)N[C@@H](CCCNC(=N)N)C(=O)N[C@@H](CCC(N)=O)C(=O)N[C@@H](CC(C)C)C(=O)O` (H-GMEYARQL-OH), binding in experiment [1] was put at a Kd of 150 nM. For the same molecule, the result in experiment [2] was Active. In addition, the inhibition result in experiment [4] was “Active”.

Turning to `CSCC[C@H](NC(=O)CN)C(=O)N[C@@H](CCC(=O)O)C(=O)N[C@@H](Cc1ccc(O)cc1)C(=O)N[C@@H](CCC(N)=O)C(=O)N[C@@H](CCCNC(=N)N)C(=O)N[C@@H](CCC(N)=O)C(=O)N[C@@H](CC(C)C)C(=O)O` (H-GMEYQRQL-OH), in experiment [1], the Kd worked out at 110 nM. Besides, the outcome in experiment [2] was Active. For the same molecule, the inhibition entry in experiment [4] is “Active”.

Turning to `CC[C@H](C)[C@H](NC(=O)[C@H](CC(C)C)NC(=O)[C@@H](NC(=O)[C@H](CC(N)=O)NC(=O)[C@@H](N)[C@@H](C)O)[C@@H](C)CC)C(=O)N[C@@H](CC(=O)O)C(=O)N[C@@H](CC(C)C)C(=O)N[C@@H](Cc1ccccc1)C(=O)O` (H-TNILIDLF-OH), the inhibition result in experiment [4] is “Active”.

Consider `CSCC[C@H](NC(=O)CN)C(=O)N[C@@H](CCC(=O)O)C(=O)N[C@@H](C)C(=O)N[C@@H](CCC(N)=O)C(=O)N[C@@H](CCCNC(=N)N)C(=O)N[C@@H](CCC(N)=O)C(=O)N[C@@H](CC(C)C)C(=O)O` (H-GMEAQRQL-OH), for which the affinity in experiment [1], expressed as Kd, was 170 nM. The result in experiment [2] was Active. In addition, the inhibition entry in experiment [4] is “Active”.

With `CCC1Oc2cc(S(=O)(=O)N3CCCC(C(=O)Nc4ccc(F)cc4)C3)c(C)cc2NC1=O` (configuration not stated), in experiment [1], the Kd worked out at 22 nM. Also, in experiment [2], the result was inactive. Besides, in experiment [3], the IC50 worked out at 400 nM.

In the case of `CC[C@H](C)[C@H](NC(=O)[C@H](CC(C)C)NC(=O)[C@@H](NC(=O)[C@H](CC(N)=O)NC(=O)[C@@H](N)[C@@H](C)O)[C@@H](C)CC)C(=O)N[C@@H](CC(=O)O)C(=O)N[C@@H](CC(C)C)C(=O)N[C@@H](Cc1ccccc1)C(=O)N[C@@H](CO)C(=O)O` (H-TNILIDLFS-OH), in experiment [4], the inhibition result is “Active”.

For `CSCC[C@H](NC(=O)CN)C(=O)N[C@@H](CCC(=O)O)C(=O)N[C@@H](Cc1ccc(O)cc1)C(=O)N[C@@H](CCC(N)=O)C(=O)N[C@@H](CCCNC(=N)N)C(=O)N[C@@H](CCC(N)=O)C(=O)N[C@@H](CC(C)C)C(=O)N[C@@H](CCCNC(=N)N)C(=O)N[C@@H](CCCCN)C(=O)O` (H-GMEYQRQLRK-OH), in experiment [2], the result was Active.

For the molecule `CC[C@H](C)[C@H](NC(=O)[C@H](CC(C)C)NC(=O)[C@@H](NC(=O)[C@H](CC(N)=O)NC(=O)[C@@H](NC(=O)[C@@H](N)CC(=O)O)[C@@H](C)O)[C@@H](C)CC)C(=O)N[C@@H](CC(=O)O)C(=O)N[C@@H](CC(C)C)C(=O)N[C@@H](Cc1ccccc1)C(=O)N[C@@H](CO)C(=O)O` (H-DTNILIDLFS-OH), in experiment [4], the inhibition entry is “Active”.

Regarding `CSCC[C@H](NC(=O)CN)C(=O)N[C@@H](CCC(=O)O)C(=O)N[C@@H](Cc1ccc(O)cc1)C(=O)N[C@@H](CCC(N)=O)C(=O)N[C@@H](CCCNC(=N)N)C(=O)N[C@@H](CCC(N)=O)C(=O)N[C@@H](CC(C)C)C(=O)N[C@@H](CCCNC(=N)N)C(=O)O` (H-GMEYQRQLR-OH), the outcome in experiment [2] was Active.

These data come from ChEMBL document CHEMBL4699622, “Structural and Functional Study of the Klebsiella pneumoniae VapBC Toxin-Antitoxin System, Including the Development of an Inhibitor That Activates VapC” (J Med Chem, 2020).
